Results on 27 compounds are retold here after ChEMBL document CHEMBL1143061, “Synthesis and antifungal activities of 5-(3,4,5-trimethoxyphenyl)-2-sulfonyl-1,3,4-thiadiazole and 5-(3,4,5-trimethoxyphenyl)-2-sulfonyl-1,3,4-oxadiazole derivatives” (Bioorg Med Chem, 2007).

The test system of assay [1] is Sclerotinia sclerotiorum. Kind of assay: Antifungal activity against Sclerotinia sclerotiorum at 50 ug/mL. The assay is classed as functional.
The test system of assay [2] is Fusarium graminearum. The experiment in a line: Antifungal activity against Gibberella zeae at 50 ug/mL. The assay is classed as functional.
Assay [3] has as its system Botrytis cinerea. The experiment in a line: Antifungal activity against Botrytis cinerea at 50 ug/mL. It is filed as functional.
The subject of a further assay is Cytospora. The experiment in a line: Growth inhibition of Cytospora mandshurica. It is filed as functional.
A further assay deals with Pyricularia grisea. The experiment in a line: Growth inhibition of Pyricularia grisea. It is filed as functional, organism-based.
In assay [4] the test system is Colletotrichum gloeosporioides. The experiment in a line: Growth inhibition of Colletotrichum gloeosporioides. The assay is classed as functional, organism-based.
Another assay concerns Rhizoctonia solani. Kind of assay: Growth inhibition of Rhizoctonia solani. It is filed as functional, organism-based. A digest of the protocol: (§1)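 In vitro inhibition of mycelial growth, with hymexazol as the reference fungicide. The EC50, the concentration that inhibits growth by 50%, was read from a dose–response curve. Results come from three separate experiments, each run in triplicate.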

The subject of another assay is Pyricularia oryzae. Kind of assay: Growth inhibition of Pyricularia oryzae. It is filed as functional, organism-based.
In the next assay the test system is Phytophthora infestans. Kind of assay: Growth inhibition of Phytophthora infestans. It is filed as functional, organism-based.
For a further assay, the system named is Fusarium oxysporum. The experiment in a line: Growth inhibition of Fusarium oxysporum. The assay is classed as functional, organism-based. The method in brief:
as §1

The test system of assay [5] is Fusarium graminearum. The experiment in a line: Antifungal activity against Gibberella zeae. The assay is classed as functional, organism-based. A digest of the protocol:
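In vitro inhibition of fungal mycelial growth. EC50 read from the dose–response curve. Three separate experiments, each in triplicate. Hymexazol was the standard reference.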

Assay [6] deals with Botrytis cinerea. Kind of assay: Antifungal activity against Botrytis cinerea. The assay is classed as functional, organism-based.
For assay [7], the system named is Sclerotinia sclerotiorum. The experiment in a line: Antifungal activity against Sclerotinia sclerotiorum. It is filed as functional, organism-based.

Values after ≈ are worked out from the molar mass of the structure shown.

With `COc1ccc(CS(=O)(=O)c2nnc(-c3cc(OC)c(OC)c(OC)c3)o2)cc1`, the inhibition at 50 µg/mL with Sclerotinia sclerotiorum [1] worked out at 58.5%; in the assay with Fusarium graminearum [2], 33.9%; with Botrytis cinerea [3], 58.5%.
For the compound `COc1cc(-c2nnc(S(=O)(=O)Cc3ccccc3Cl)o2)cc(OC)c1OC`, the inhibition at 50 µg/mL was found to be 39.6% with Sclerotinia sclerotiorum [1], 11.9% in the assay with Fusarium graminearum [2] and 26.1% with Botrytis cinerea [3].
For `COc1cc(-c2nnc(S(=O)(=O)Cc3cccc([N+](=O)[O-])c3)o2)cc(OC)c1OC`, in that order: 38.3%, 11.8% and 40.7%.
In the case of `COc1ccccc1CS(=O)(=O)c1nnc(-c2cc(OC)c(OC)c(OC)c2)o1`, the inhibition at 50 µg/mL in the assay with Sclerotinia sclerotiorum [1] was 37.2%; in the assay with Fusarium graminearum [2], 23.7%; in the assay on Botrytis cinerea [3], 42.3%.
The matching figures for `COc1cc(-c2nnc(S(=O)(=O)Cc3ccccc3)o2)cc(OC)c1OC`: 71.2%, 54.9% and 67.3%.
The matching figures for `C=CCS(=O)(=O)c1nnc(-c2cc(OC)c(OC)c(OC)c2)o1`: 40.9%, 26.4% and 40.9%.
For `COc1cc(-c2nnc(S(C)(=O)=O)s2)cc(OC)c1OC`, in that order: 40.7%, 11.6% and 27.1%.
On to `COc1cccc(CS(=O)(=O)c2nnc(-c3cc(OC)c(OC)c(OC)c3)o2)c1`, for which the inhibition at 50 µg/mL in the assay with Sclerotinia sclerotiorum [1] stood at 40.6%; with Fusarium graminearum [2] it was 5.7%; in the assay with Botrytis cinerea [3], 38.1%.
For `COc1cccc(CS(=O)(=O)c2nnc(-c3cc(OC)c(OC)c(OC)c3)s2)c1`, in that order: 74.5%, 43.2% and 53.4%.
As to `COc1cc(-c2nnc(S(=O)(=O)Cc3ccc(Cl)nc3)s2)cc(OC)c1OC`, the figures for the inhibition at 50 µg/mL in the assay on Sclerotinia sclerotiorum [1], in the assay with Fusarium graminearum [2] and with Botrytis cinerea [3] were 21.3%, -1.1% and 25.9%, respectively.
For `CCOC(=O)CS(=O)(=O)c1nnc(-c2cc(OC)c(OC)c(OC)c2)o1`, in that order: 79.9%, 52% and 81.9%.
Consider `COc1cc(-c2nnc(S(=O)(=O)Cc3ccccc3F)o2)cc(OC)c1OC`, for which the inhibition at 50 µg/mL amounted to 33.4% with Sclerotinia sclerotiorum [1], 18.2% with Fusarium graminearum [2] and 52.3% in the assay on Botrytis cinerea [3].
The matching figures for `COc1cc(-c2nnc(S(=O)(=O)Cc3ccc(F)cc3)o2)cc(OC)c1OC`: 62.7%, 28.1% and 41.6%.
For `COc1cc(-c2nnc(S(=O)(=O)Cc3cccc(F)c3)o2)cc(OC)c1OC`, in that order: 38.3%, 9.3% and 35.8%.
The matching figures for `C=CCS(=O)(=O)c1nnc(-c2cc(OC)c(OC)c(OC)c2)s1`: 40.5%, 14% and 47.3%.
`COc1cc(-c2nnc(S(=O)(=O)Cc3ccc([N+](=O)[O-])cc3)s2)cc(OC)c1OC`: the inhibition at 50 µg/mL in the assay with Sclerotinia sclerotiorum [1] is 20%; with Fusarium graminearum [2] it was -1.8%; in the assay with Botrytis cinerea [3], 30.3%.
For `CCOC(=O)CS(=O)(=O)c1nnc(-c2cc(OC)c(OC)c(OC)c2)s1`, in that order: 49.4%, 21.1% and 49.7%.
For `COc1cc(-c2nnc(S(=O)(=O)Cc3ccc(Cl)nc3)o2)cc(OC)c1OC`, in that order: 67.9%, 38.9% and 60.3%.
In the case of `COc1cc(-c2nnc(S(C)(=O)=O)o2)cc(OC)c1OC`, the EC50 with Cytospora turned out to be 80.5 µg/mL (≈ 256 µM); in the assay on Pyricularia grisea, 30.8 µg/mL (≈ 98 µM); in assay [4] it was 21.8 µg/mL (≈ 69.4 µM); with Rhizoctonia solani, 93.3 µg/mL (≈ 297 µM); in the assay on Pyricularia oryzae it was 90.7 µg/mL (≈ 289 µM); with Phytophthora infestans, 83.2 µg/mL (≈ 265 µM). Moreover, the EC50 in the assay with Fusarium oxysporum was 24.5 µg/mL (≈ 77.9 µM); with Fusarium graminearum [5], 28.8 µg/mL (≈ 91.6 µM); in the assay with Botrytis cinerea [6], 11.7 µg/mL (≈ 37.2 µM); in the assay with Sclerotinia sclerotiorum [7] it was 12.5 µg/mL (≈ 39.8 µM). The inhibition at 50 µg/mL in the assay with Sclerotinia sclerotiorum [1] amounted to 100%; in the assay on Fusarium graminearum [2], 55.8%; with Botrytis cinerea [3] it was 100%.
With `COc1cc(-c2nnc(S(=O)(=O)Cc3ccccc3)s2)cc(OC)c1OC`, the figures for the inhibition at 50 µg/mL in the assay with Sclerotinia sclerotiorum [1], with Fusarium graminearum [2] and in the assay on Botrytis cinerea [3] were 22.9%, 8.3% and 27.5%, respectively.
Consider `CCS(=O)(=O)c1nnc(-c2cc(OC)c(OC)c(OC)c2)o1`, for which the EC50 in the assay on Cytospora is 20.5 µg/mL (≈ 62.4 µM); in [4], 26.3 µg/mL (≈ 80.1 µM); in the assay on Rhizoctonia solani it was 45.6 µg/mL (≈ 139 µM); with Fusarium oxysporum, 18 µg/mL (≈ 54.8 µM); with Botrytis cinerea [6], 2.9 µg/mL (≈ 8.83 µM); with Sclerotinia sclerotiorum [7], 4.3 µg/mL (≈ 13.1 µM). Also, the inhibition at 50 µg/mL in the assay on Sclerotinia sclerotiorum [1] and in the assay with Botrytis cinerea [3] was 100% each time.
`COc1cc(-c2nnc(S(=O)(=O)Cc3ccc([N+](=O)[O-])cc3)o2)cc(OC)c1OC`: the values for the inhibition at 50 µg/mL in the assay with Sclerotinia sclerotiorum [1], with Fusarium graminearum [2] and in the assay with Botrytis cinerea [3] were 62.2%, 42.1% and 76.8%, respectively.
The matching figures for `CCCS(=O)(=O)c1nnc(-c2cc(OC)c(OC)c(OC)c2)o1`: 64%, 59% and 59.4%.
For `COc1cc(-c2nnc(S(=O)(=O)Cc3ccc(Cl)cc3)o2)cc(OC)c1OC`, in that order: 35.5%, 23.3% and 30.8%.
The matching figures for `CCCS(=O)(=O)c1nnc(-c2cc(OC)c(OC)c(OC)c2)s1`: 38.1%, 13.5% and 33.5%.
Consider `Cc1cc(O)no1` [HYMEXAZOL], for which the inhibition at 50 µg/mL is 77.5% with Sclerotinia sclerotiorum [1], 52.9% in the assay with Fusarium graminearum [2] and 75.4% with Botrytis cinerea [3]. Further, the results for the EC50 in the assay with Rhizoctonia solani and in the assay with Fusarium oxysporum were 52.1 µg/mL (≈ 526 µM) and 29.1 µg/mL (≈ 294 µM), respectively.
As to `COc1cc(-c2nnc(S(=O)(=O)Cc3ccc(Cl)cc3)s2)cc(OC)c1OC`, the inhibition at 50 µg/mL was found to be 20.3% in the assay on Sclerotinia sclerotiorum [1], 5.5% in the assay with Fusarium graminearum [2] and 20.8% in the assay with Botrytis cinerea [3].
